# Most compounds without a hit are left out; they make up all but 2.2% or so of the library.
# CR mimetic SO: caloric restriction mimetics inhibiting age-related superoxide in yeast; AID 2690; actives 0.18% (n = 330,000); S. cerevisiae aged cells, superoxide DHE fluorescence; hits give low values; superoxide response (% of plate mean), % at 10 µM;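 active = superoxide response under a set limit, about three screen SD below normal, cut at about 65% in these data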;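 note: yeast aged for seven days with compound at 30 °C before DHE staining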
# Cneo AK release: causes C. neoformans cell lysis; actives 0.2% (n = 360,000); adenylate kinase release luminescence, 4 h; normalised: neutral wells 0, clomiphene wells 100; AID 651654; lysis activity, % at 15 µM;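 active = mean lysis activity across replicates of at least 80%, whatever share of replicates individually reach that level; inactive = mean lysis activity below 80%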
#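 Test system: log-phase Cryptococcus neoformans yeast cells. Input: 5 × 10^6 yeast cells/mL. Medium: fresh YPD growth medium. Doses: single dose. Incubation: static 4 h at 37 °C with compound, 1 h detection. Measured by: luminescent adenylate kinase detection reagent. Read-out: signal increase indicating cell lysis. Benchmarks: Clomiphene.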
# PglD DTNB: PglD (C. jejuni) enzyme inhibition; purified PglD enzyme, DTNB colorimetric CoA detection; inhibition, % at 12.5 µM; actives 0.098% (n = 360,000); in the data active = inhibition above about 16%, passing the limit was not always enough
# Mot1-301 SUMO: SUMOylation pathway inhibition by Mot1-301 growth rescue; S. cerevisiae Mot1-301 growth rescue, ATP luminescence, 38.5C; percent above DMSO median, 100 means doubled; growth rescue, % at 18.8 µM; actives 1% (n = 320,000); AID 2716;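 active = every valid replicate shows activation above 250% relative to neutral control wells; inactive = the rest, any valid replicate at or below 250%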
# Ecoli rRNA inh: inhibitors of bacterial rRNA selective over humanized ribosomes; E. coli WT GFP vs humanized-ribosome RFP mutants, fluorescence, 24 h; hits give low values; DMSO median 0, no signal -100; GFP signal change (wild-type ribosome), % (concentration not given with the values); actives 1.6% (n = 350,000);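 active = significant combined selectivity score with lowered wild-type GFP, culture density cut under 30%, mutant RFP and density less affected; inactive = any of these conditions unmet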
# CR mimetic CP: confirmation of caloric restriction mimetics inhibiting yeast age-related superoxide; shares compounds with CR mimetic SO; S. cerevisiae aging, superoxide DHE fluorescence; hits give low values; superoxide response (% of plate), % at 10 µM; actives 1% (n = 850); AID 434994;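 active = superoxide signal below 65% of the plate average of sample wells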;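 note: cells aged with compound for 7 days at 30 degrees C before staining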
# DHE counter: DHE fluorescence interference, counter-screen artifact. shares compounds with CR mimetic SO. S. cerevisiae BY4741, flow cytometry; hits give low values. AID 435000. 850 tested, under 10 active. fluorescence response, % at 10 µM;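 active = fluorescence response below 15%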;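 note: lower means stronger quenching of DHE signal or ROS scavenging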
# Hits are given with their value; 0 = inactive; - = no result shown.
SMILES,CR mimetic SO,Cneo AK release,PglD DTNB,Mot1-301 SUMO,Ecoli rRNA inh,CR mimetic CP,DHE counter
C[C@H](CO)N1C[C@H](C)[C@@H](CN(C)CC2CCCCC2)OCCCC[C@H](C)Oc2ccc(NS(=O)(=O)c3ccc(Cl)cc3)cc2C1=O,-,0,0,-,0,-,-
C[C@@H]1CN([C@H](C)CO)C(=O)Cc2cc(NS(=O)(=O)c3ccc(Cl)cc3)ccc2O[C@@H]1CN(C)Cc1ccc(Cl)c(Cl)c1,-,0,0,-,0,-,-
CCSc1ncc(Cl)c(C(=O)Nc2ccccc2)n1,0,-,-,0,-,0,0
COC(=O)c1ccc(Nc2nnc(-c3ccc(C)c(S(=O)(=O)NCC4CCCO4)c3)c3ccccc23)cc1 (stereo not given),0,0,0,0,-,0,0
O=S(=O)(c1ccc(-c2ccccc2)cc1)N1CCN(Cc2cccc(OCCO)c2)CC1,-,0,-,-,-,-,-
C[C@H]1CN([C@@H](C)CO)C(=O)Cc2cc(NC(=O)C3CCCCC3)ccc2O[C@H]1CN(C)Cc1ccccc1,-,0,0,-,0,-,-
C[C@H](CO)N1C[C@H](C)[C@H](CN(C)C(=O)Nc2cccc3ccccc23)OCCCC[C@H](C)Oc2ccc(NC(=O)Nc3cccc4ccccc34)cc2C1=O,-,0,0,-,0,-,-
O=C(CN1CCN(c2ccccn2)CC1)Nc1ccccc1Br,0,0,0,0,0,0,0
O=C(O)COc1ccc(/C=C/c2ccc3cccc([N+](=O)[O-])c3n2)cc1,0,0,0,-,0,-,-
CSc1ccc(/C=C(\C#N)C(=O)NC2CCCCC2)cc1,60.1,-,-,0,-,0,0
O=C(NNc1ccccc1)C(=O)NNS(=O)(=O)c1ccc(CCCl)cc1,0,-,-,0,0,-,-
Cc1ccc(S(=O)(=O)N(C)C[C@H]2Oc3ccc(NS(=O)(=O)c4c(C)noc4C)cc3C(=O)N([C@H](C)CO)C[C@H]2C)cc1,-,0,0,-,0,-,-
C[C@H]1CN([C@@H](C)CO)C(=O)c2cc(-c3ccc(F)cc3)cnc2O[C@@H]1CN(C)C(=O)c1ccccn1,-,0,0,-,0,-,-
Cc1c(CCOC(=O)c2cc([N+](=O)[O-])cc([N+](=O)[O-])c2)sc[n+]1CC(=O)c1ccccc1,0,0,0,0,0,-,-
Cc1ccc(C)c(NC(=O)CN(C)C(=O)c2oc3c(Cl)cccc3c2C)c1,65,0,0,0,0,0,0
COCCNC(=O)C[C@@H]1CC[C@@H]2[C@H](COC[C@@H](O)CN2C(=O)Nc2ccccc2OC)O1,-,0,0,-,0,-,-
C=CCn1c(SCC(=O)Nc2cc(NC(C)=O)ccc2OC)nnc1-c1cccnc1,0,0,0,0,0,0,0
COC(=O)[C@H](Cc1ccccc1)NC(=O)[C@@H](N)CC(=O)OCc1ccccc1,65,0,0,0,0,0,0
CCCNC(=O)c1ccc2c(=O)c(O)c(-c3ccc(Cl)c([N+](=O)[O-])c3)[nH]c2c1,63.6,0,0,0,0,0,0
CSc1ncc(Cl)c(C(=O)Nc2ccccc2C)n1,0,0,0,0,0,0,0
Cc1ccc(-c2nnc(Nc3ccc(C(=O)N(C)C)cc3)c3ccccc23)cc1S(=O)(=O)NCC1CCCO1 (stereo not given),0,-,-,0,-,0,0
COc1ccc(NC(=O)N2CCc3ccccc3C2)cc1,52.4,0,0,0,0,0,0
C[C@H](CO)N1C[C@H](C)[C@H](CN(C)C(=O)C2CCC2)Oc2ncc(C#CC3(O)CCCC3)cc2C1=O,-,0,0,-,0,-,-
CCCC(O)(c1ccc(OC)cc1)C(CN1CCOCC1)c1ccc(Cl)cc1 (stereo not given),0,0,0,0,0,-,-
O=C(Nc1nnc(-c2ccc(F)cc2)o1)c1ccc(S(=O)(=O)N2CCOCC2)cc1,0,0,0,0,-,0,0
SMILES,CR mimetic SO,Cneo AK release,PglD DTNB,Mot1-301 SUMO,Ecoli rRNA inh,CR mimetic CP,DHE counter
COc1ccc(C(=O)NCC(=O)N2CC=C(c3ccccc3)CC2)cc1OC,0,0,0,0,0,-,-
COc1ccc(-c2nnc(NC(=O)c3ccc(S(=O)(=O)N(C)CC4CCCO4)cc3)o2)c(OC)c1 (stereo not given),0,0,0,0,0,0,0
N#Cc1ccccc1NC(=O)CN1CCN(c2ccccn2)CC1,0,0,0,0,0,0,0
c1ccc(-n2ncc3c(NCc4ccco4)ncnc32)cc1,0,0,0,0,-,0,0
Cc1ccc(C2C(C#N)=C3N=C(N)c4ccccc4N3C3=C2C(=O)CCC3)cc1 (stereo not given),0,0,0,0,0,-,-
CN(C)S(=O)(=O)c1ccc(C(=O)OCn2nnc3ccccc3c2=O)cc1,65,0,0,0,0,0,0
Cc1n[nH]c(=S)n(/N=C/c2cccc([N+](=O)[O-])c2)c1=O,61,-,-,0,0,0,0
C[C@@H]1CN([C@H](C)CO)C(=O)c2cc(NC(=O)c3ccncc3)ccc2O[C@@H](C)CCCCO[C@@H]1CN(C)C(=O)C1CCCCC1,-,0,0,-,0,-,-
CO[C@@H]1CN(C)C(=O)c2cc(NC(=O)c3cc(C)on3)ccc2OC[C@H](C)NC[C@@H]1C,-,0,0,-,0,-,-
C[C@H]1CCCCO[C@H](CN(C)C(=O)Nc2ccc(C(F)(F)F)cc2)[C@@H](C)CN([C@@H](C)CO)C(=O)c2cc(NC(=O)Nc3cccc4ccccc34)ccc2O1,-,0,0,-,0,-,-
COc1cc(/C=C(\C#N)c2nc3ccc(C)cc3[nH]2)c([N+](=O)[O-])cc1OC,0,0,0,0,-,-,-
Cc1ccc(S(=O)(=O)N(C)C[C@H]2OCCCC[C@@H](C)Oc3ccc(NS(C)(=O)=O)cc3C(=O)N([C@@H](C)CO)C[C@@H]2C)cc1,-,0,0,-,0,-,-
COC(=O)CN(c1ccccc1)S(=O)(=O)c1ccccc1,0,0,0,0,0,0,0
CC(Sc1nnc(N)s1)C(=O)Nc1ccc2c(c1)OCO2 (stereo not given),-,0,0,-,0,-,-
CC(C)(C)c1cc(OC(=O)C2CCCC2)ccc1O,0,0,0,0,0,-,-
CC(C)Cn1c2ccccc2c2cc(C(=O)O)ccc21,0,0,0,0,-,0,0
COc1ccc(-c2c[n+]3c(n2-c2ccc(C)cc2)CCCCC3)cc1,0,0,0,0,0,-,-
COc1ccc(C)cc1NC(=O)CN1CCN(c2ccccn2)CC1,0,0,0,0,0,0,0
Cc1ccc(-c2nnc(N3CCOCC3)c3ccccc23)cc1S(=O)(=O)NCC1CCCO1 (stereo not given),0,0,0,0,-,-,-
CCCCn1c2ccccc2c2cc(CC(N)=O)ccc21,0,-,-,0,0,0,0
CCOc1cccc(-c2nnc(SCC(=O)Nc3cccc(OC)c3)n2N)c1,-,0,0,-,-,0,0
CCOc1ccc(N/N=C(/C#N)C(N)=O)cc1,46,0,0,0,0,0,0
CCC(=O)N1C[C@@H](C)[C@@H](OC)CN(C)C(=O)c2cc(NC(=O)NC(C)C)ccc2OC[C@@H]1C,-,0,0,-,0,-,-
CCOC(=O)NC(=O)/C(C#N)=N\Nc1ccc(Cl)cc1,0,-,-,0,-,0,0
CC(=O)c1cccc(NS(=O)(=O)c2ccc(C(=O)Nc3ccccc3)cc2)c1,0,0,0,0,0,-,-

# Assay outcomes (PubChem)
